Measured values as given in ChEMBL document CHEMBL3352815, “Indolinone based LRRK2 kinase inhibitors with a key hydrogen bond” (Bioorg Med Chem Lett, 2014).
Each block holds one compound with its values, some of them ahead of it.

Experiments:
[1] = molecular target: T1, Leucine-rich repeat serine/threonine-protein kinase 2 (Homo sapiens, UniProt Q5S007); test: Inhibition of recombinant LRRK2 (unknown origin) using gamma-32P-ATP assessed as LRRKtide substrate phosphorylation level by autoradiography
T1 sequence (Q5S007 whole entry): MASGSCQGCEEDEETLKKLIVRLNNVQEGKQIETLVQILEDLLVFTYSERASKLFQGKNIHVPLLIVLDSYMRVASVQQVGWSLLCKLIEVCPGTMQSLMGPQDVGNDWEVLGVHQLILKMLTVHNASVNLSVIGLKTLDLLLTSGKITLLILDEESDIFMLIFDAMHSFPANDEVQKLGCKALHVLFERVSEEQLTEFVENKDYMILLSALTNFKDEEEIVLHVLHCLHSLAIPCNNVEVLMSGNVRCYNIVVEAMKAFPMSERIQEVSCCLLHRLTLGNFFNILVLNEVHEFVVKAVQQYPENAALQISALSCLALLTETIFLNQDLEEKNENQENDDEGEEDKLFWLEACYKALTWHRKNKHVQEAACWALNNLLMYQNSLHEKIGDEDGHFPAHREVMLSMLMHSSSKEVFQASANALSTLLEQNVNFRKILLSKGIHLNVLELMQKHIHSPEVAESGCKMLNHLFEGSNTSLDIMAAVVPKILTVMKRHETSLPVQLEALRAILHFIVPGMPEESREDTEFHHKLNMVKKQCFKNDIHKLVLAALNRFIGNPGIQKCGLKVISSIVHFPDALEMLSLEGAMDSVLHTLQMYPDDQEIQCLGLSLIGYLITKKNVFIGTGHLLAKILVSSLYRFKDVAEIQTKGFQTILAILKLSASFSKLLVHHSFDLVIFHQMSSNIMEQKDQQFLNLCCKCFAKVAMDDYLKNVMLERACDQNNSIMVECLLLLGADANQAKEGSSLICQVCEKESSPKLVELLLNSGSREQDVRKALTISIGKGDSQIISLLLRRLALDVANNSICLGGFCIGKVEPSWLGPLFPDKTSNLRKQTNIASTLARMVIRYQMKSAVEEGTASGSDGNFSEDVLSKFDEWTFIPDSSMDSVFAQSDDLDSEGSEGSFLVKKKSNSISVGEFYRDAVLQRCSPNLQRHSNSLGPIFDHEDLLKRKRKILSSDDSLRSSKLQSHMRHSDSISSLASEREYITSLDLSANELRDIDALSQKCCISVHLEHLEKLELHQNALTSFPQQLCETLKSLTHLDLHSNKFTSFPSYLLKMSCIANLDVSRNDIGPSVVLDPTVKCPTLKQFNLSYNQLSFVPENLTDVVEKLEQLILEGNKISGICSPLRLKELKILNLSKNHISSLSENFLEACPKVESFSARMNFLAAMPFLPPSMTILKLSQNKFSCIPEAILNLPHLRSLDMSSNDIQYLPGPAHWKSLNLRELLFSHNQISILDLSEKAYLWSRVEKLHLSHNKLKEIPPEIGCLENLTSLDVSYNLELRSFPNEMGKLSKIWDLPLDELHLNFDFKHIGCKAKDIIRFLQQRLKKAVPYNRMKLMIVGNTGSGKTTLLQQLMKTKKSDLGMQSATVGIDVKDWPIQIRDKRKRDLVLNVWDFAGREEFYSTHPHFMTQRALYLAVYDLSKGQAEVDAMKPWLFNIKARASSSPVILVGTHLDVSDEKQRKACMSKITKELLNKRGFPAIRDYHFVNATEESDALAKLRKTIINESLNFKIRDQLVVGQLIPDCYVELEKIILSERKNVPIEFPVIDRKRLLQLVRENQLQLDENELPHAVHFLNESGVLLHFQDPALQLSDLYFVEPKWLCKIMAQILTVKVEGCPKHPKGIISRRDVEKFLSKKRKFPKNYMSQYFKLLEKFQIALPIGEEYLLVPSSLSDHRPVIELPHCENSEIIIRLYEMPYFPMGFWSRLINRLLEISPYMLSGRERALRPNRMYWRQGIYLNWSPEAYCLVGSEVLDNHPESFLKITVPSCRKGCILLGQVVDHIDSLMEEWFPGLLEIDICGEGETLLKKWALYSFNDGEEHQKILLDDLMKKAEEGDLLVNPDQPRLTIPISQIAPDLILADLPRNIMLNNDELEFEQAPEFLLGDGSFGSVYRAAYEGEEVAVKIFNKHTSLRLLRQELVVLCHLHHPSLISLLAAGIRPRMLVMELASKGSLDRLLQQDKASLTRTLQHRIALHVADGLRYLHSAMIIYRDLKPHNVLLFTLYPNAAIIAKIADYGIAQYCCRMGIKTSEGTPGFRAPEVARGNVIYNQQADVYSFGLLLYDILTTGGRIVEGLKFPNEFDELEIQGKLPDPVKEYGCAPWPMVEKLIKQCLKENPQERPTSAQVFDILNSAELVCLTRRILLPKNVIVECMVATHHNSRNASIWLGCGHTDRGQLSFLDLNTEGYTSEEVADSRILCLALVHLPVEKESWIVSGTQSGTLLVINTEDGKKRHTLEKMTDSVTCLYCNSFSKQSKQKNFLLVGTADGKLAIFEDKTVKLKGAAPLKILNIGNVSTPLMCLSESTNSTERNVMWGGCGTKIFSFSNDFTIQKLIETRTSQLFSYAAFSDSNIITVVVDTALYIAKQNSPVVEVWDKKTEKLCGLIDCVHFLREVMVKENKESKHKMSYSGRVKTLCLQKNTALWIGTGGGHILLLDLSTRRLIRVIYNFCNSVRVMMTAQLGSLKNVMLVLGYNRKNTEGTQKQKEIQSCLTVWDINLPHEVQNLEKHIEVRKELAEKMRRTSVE

[2] = molecular target: T1, Leucine-rich repeat serine/threonine-protein kinase 2; test: Inhibition of recombinant LRRK2 (unknown origin) using gamma-32P-ATP assessed as LRRKtide substrate phosphorylation level at 10 uM by autoradiography; set-up: scale not given: the % may be the effect or the level left
How it was run: (§1)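 In vitro LRRK2 kinase activity assay with a peptide substrate. Compound was tested at two concentrations, 10 and 1. Read-out is residual LRRK2 kinase activity, given as percent relative to control.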

[3] = molecular target: T1, Leucine-rich repeat serine/threonine-protein kinase 2; test: Inhibition of recombinant LRRK2 (unknown origin) using gamma-32P-ATP assessed as LRRKtide substrate phosphorylation level at 1 uM by autoradiography; set-up: scale not given: the % may be the effect or the level left; how it was run: as §1
[4] = molecular target: Glycogen synthase kinase-3 beta (Homo sapiens) (UniProt P49841); test: Inhibition of human recombinant GSK3beta using CFFKNIVTPRTPPPSQGK-amide substrate after 90 mins incubation by LANCE method
[5] = Toxicity in zebrafish embryo assessed as lethality at 20 to 30 uM after 24 hrs; assay type: organism-based, Danio rerio; settings: in vivo, read-out: Activity
How it was run: (§2)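 Zebrafish embryos kept in E3 medium at 28 °C; compound added at 24 hpf, with 1% DMSO embryos as control. Concentrations from 1 to 100 µM. Lethality recorded over time through 120 hpf, with phenotype also compared at 96 hpf.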

[6] = species on record: Danio rerio; test: Toxicity in zebrafish embryo assessed as crooked tails at 5 to 10 uM after 24 hrs; assay type: organism-based; settings: in vivo
[7] = molecular target: MAP kinase-interacting serine/threonine-protein kinase 2 (Homo sapiens) (UniProt Q9HBH9); test: Inhibition of human recombinant MNK2 expressed Sf21 cells using CREBtide (CKRREILSRRPSYRK) substrate assessed as remaining enzyme activity at 1 uM after 90 mins relative to control
[8] = Toxicity in zebrafish embryo assessed as lethality at 30 uM after 120 hrs; assay type: organism-based, Danio rerio; settings: in vivo, read-out: Activity; how it was run: as §2
[9] = molecular target: Vascular endothelial growth factor receptor 2 (Homo sapiens) (UniProt P35968); test: Inhibition of human recombinant KDR kinase expressed Sf9 cells using Ulight-CAGAGAIETDKEYYTVKD substrate assessed as remaining enzyme activity at 1 uM after 60 mins relative to control
[10] = molecular target: Insulin receptor (Homo sapiens) (UniProt P06213); test: Inhibition of human recombinant InsR using Ulight-Poly GAT[EAY(1:1:1)]n substrate assessed as remaining enzyme activity at 1 uM after 10 mins relative to control
Sequence of Insulin receptor (Homo sapiens) (P06213 28-758 limits assumed): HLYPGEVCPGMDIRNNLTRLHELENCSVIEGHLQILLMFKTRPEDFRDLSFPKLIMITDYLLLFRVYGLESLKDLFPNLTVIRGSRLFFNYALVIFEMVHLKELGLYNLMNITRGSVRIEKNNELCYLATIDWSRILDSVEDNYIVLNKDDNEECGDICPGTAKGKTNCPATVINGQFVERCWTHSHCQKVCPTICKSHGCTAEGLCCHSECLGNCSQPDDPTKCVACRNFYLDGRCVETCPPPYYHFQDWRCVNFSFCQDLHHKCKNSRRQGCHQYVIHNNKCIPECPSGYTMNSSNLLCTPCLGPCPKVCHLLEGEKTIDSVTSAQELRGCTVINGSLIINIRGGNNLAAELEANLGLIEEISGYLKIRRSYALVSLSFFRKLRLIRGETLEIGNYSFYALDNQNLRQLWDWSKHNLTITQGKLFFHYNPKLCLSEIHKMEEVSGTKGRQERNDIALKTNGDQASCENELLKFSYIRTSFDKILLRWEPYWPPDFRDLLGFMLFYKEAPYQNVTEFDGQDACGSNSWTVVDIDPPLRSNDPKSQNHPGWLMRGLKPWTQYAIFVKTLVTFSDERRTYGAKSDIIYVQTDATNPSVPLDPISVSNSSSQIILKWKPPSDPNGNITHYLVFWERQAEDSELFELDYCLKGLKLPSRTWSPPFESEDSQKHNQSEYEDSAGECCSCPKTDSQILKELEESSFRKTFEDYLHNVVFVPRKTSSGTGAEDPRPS
Sequence of Insulin receptor (Homo sapiens) (P06213 763-1382 limits assumed): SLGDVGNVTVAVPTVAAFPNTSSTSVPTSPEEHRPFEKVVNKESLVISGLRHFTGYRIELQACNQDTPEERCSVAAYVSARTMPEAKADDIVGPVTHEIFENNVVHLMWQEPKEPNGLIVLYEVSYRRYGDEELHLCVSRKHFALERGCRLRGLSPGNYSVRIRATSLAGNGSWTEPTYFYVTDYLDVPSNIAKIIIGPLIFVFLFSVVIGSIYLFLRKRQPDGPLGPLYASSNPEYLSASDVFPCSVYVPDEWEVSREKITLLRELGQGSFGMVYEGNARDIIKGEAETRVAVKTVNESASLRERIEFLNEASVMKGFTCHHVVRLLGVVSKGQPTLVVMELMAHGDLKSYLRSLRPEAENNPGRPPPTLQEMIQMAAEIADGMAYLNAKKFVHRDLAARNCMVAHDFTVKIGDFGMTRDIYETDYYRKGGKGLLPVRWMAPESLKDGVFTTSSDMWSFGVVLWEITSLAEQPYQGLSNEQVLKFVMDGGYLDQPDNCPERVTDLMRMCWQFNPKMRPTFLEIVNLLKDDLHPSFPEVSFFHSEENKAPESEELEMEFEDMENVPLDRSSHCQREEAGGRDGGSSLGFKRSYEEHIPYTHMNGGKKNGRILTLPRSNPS

[11] = species on record: Danio rerio; test: Toxicity in zebrafish embryo at below 10 uM after 24 hrs; assay type: organism-based; settings: in vivo
How it was run: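 Zebrafish embryos collected and kept in E3 medium at 28 °C. Compound added at 24 hpf, and phenotypes (growth, tail morphology) were compared at 96 hpf against control embryos in 1% DMSO. Lethality was followed over time up to 120 hpf across a concentration series.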

[12] = molecular target: RAC-alpha serine/threonine-protein kinase (Homo sapiens) (UniProt P31749); test: Inhibition of human recombinant Akt1/PKBalpha expressed insect cells using CKRREILSRRPSYRK substrate assessed as remaining enzyme activity at 1 uM after 60 mins relative to control
[13] = molecular target: MAP kinase-activated protein kinase 2 (Homo sapiens) (UniProt P49137); test: Inhibition of human recombinant MAPKAPK2 expressed Escherichia coli using CREBtide (CKRREILSRRPSYRK) substrate assessed as remaining enzyme activity at 1 uM after 15 mins relative to control
[14] = molecular target: High affinity nerve growth factor receptor (Homo sapiens) (UniProt P04629); test: Inhibition of human recombinant TRKA expressed insect cells using Ulight-Poly GAT[EAY(1:1:1)]n substrate assessed as remaining enzyme activity at 1 uM after 10 mins relative to control
[15] = molecular target: Tyrosine-protein kinase ABL1 (Homo sapiens) (UniProt P00519); test: Inhibition of human recombinant Abl kinase expressed insect cells using Ulight-TK peptide substrate assessed as remaining enzyme activity at 1 uM after 60 mins relative to control
[16] = molecular target: Serine/threonine-protein kinase TAO2 (Homo sapiens) (UniProt Q9UL54); test: Inhibition of human recombinant TAOK2 (TAO1) using Ulight-FLGFTYVAP substrate assessed as remaining enzyme activity at 1 uM after 60 mins relative to control
[17] = molecular target: Rho-associated protein kinase 1 (Homo sapiens) (UniProt Q13464); test: Inhibition of human recombinant ROCK1 using Ulight-RRRSLLE substrate assessed as remaining enzyme activity at 1 uM after 30 mins relative to control
[18] = molecular target: Serine/threonine-protein kinase Chk1 (Homo sapiens) (UniProt O14757); test: Inhibition of human recombinant CHK1 expressed insect cells using CREBtide (CKRREILSRRPSYRK) substrate assessed as remaining enzyme activity at 1 uM after 30 mins relative to control
[19] = molecular target: Serine/threonine-protein kinase Sgk1 (Homo sapiens) (UniProt O00141); test: Inhibition of human recombinant SGK1 using Ulight-RRRSLLE substrate assessed as remaining enzyme activity at 1 uM after 30 mins relative to control
[20] = molecular target: Serine/threonine-protein kinase Chk2 (Homo sapiens) (UniProt O96017); test: Inhibition of human recombinant CHK2 expressed insect cells using CREBtide (CKRREILSRRPSYRK) substrate assessed as remaining enzyme activity at 1 uM after 15 mins relative to control
[21] = molecular target: Serine/threonine-protein kinase 26 (Homo sapiens) (UniProt Q9P289); test: Inhibition of human recombinant MST4 kinase using Ulight TM- PKC substrate assessed as remaining enzyme activity at 1 uM after 30 mins relative to control
[22] = molecular target: Cyclin-dependent kinase 1/cyclin B1 (Homo sapiens) (UniProt P06493+P14635); test: Inhibition of human recombinant CDC2/CDK1 (cycB) expressed insect cells using Ulight-CFFKNIVTPRTPPPSQGK-amide substrate assessed as remaining enzyme activity at 1 uM after 15 mins relative to control
[23] = molecular target: 3-phosphoinositide-dependent protein kinase 1 (Homo sapiens) (UniProt O15530); test: Inhibition of human recombinant PDK1 expressed insect cells using Ulight-FLGFTYVAP substrate assessed as remaining enzyme activity at 1 uM after 90 mins relative to control
[24] = molecular target: Serine/threonine-protein kinase Nek2 (Homo sapiens) (UniProt P51955); test: Inhibition of human recombinant NEK2 expressed insect cells using Ulight-FLGFTYVAP substrate assessed as remaining enzyme activity at 1 uM after 60 mins relative to control
Sequence of Serine/threonine-protein kinase Nek2 (Homo sapiens) (P51955 whole entry): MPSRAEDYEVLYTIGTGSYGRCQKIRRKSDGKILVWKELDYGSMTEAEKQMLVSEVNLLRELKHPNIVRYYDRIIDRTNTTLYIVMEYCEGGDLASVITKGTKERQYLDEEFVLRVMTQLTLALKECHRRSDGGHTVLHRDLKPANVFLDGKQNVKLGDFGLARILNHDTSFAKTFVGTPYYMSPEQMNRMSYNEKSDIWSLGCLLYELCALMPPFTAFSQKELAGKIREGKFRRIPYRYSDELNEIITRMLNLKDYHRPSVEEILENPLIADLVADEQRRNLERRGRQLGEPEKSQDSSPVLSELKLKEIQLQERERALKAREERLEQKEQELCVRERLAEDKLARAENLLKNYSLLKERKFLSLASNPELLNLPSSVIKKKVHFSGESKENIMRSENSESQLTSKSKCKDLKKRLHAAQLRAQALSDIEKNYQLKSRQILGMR

[25] = molecular target: Hepatocyte growth factor receptor (Homo sapiens) (UniProt P08581); test: Inhibition of human recombinant c-Met kinase expressed insect cells using Ulight-CAGAGAIETDKEYYTVKD substrate assessed as remaining enzyme activity at 1 uM after 60 mins relative to control
[26] = molecular target: Ephrin type-A receptor 3 (Homo sapiens) (UniProt P29320); test: Inhibition of human recombinant EphA3 kinase using Ulight-TK peptide substrate assessed as remaining enzyme activity at 1 uM after 60 mins relative to control
[27] = molecular target: Serine/threonine-protein kinase PLK1 (Homo sapiens) (UniProt P53350); test: Inhibition of human recombinant PLK1 using Ulight-FLGFTYVAP substrate assessed as remaining enzyme activity at 1 uM after 60 mins relative to control
[28] = molecular target: Proto-oncogene tyrosine-protein kinase Src (Homo sapiens) (UniProt P12931); test: Inhibition of human recombinant Src kinase expressed insect cells using Ulight-Poly GAT[EAY(1:1:1)]n substrate assessed as remaining enzyme activity at 1 uM after 10 mins relative to control
[29] = molecular target: Cyclin-dependent kinase 2 (Homo sapiens) (UniProt P24941); test: Inhibition of human recombinant CDK2 using Ulight-CFFKNIVTPRTPPPSQGK-amide substrate assessed as remaining enzyme activity at 1 uM after 30 mins relative to control
[30] = molecular target: Interleukin-1 receptor-associated kinase 4 (Homo sapiens) (UniProt Q9NWZ3); test: Inhibition of human recombinant IRAK4 expressed insect cells using Ulight-FLGFTYVAP substrate assessed as remaining enzyme activity at 1 uM after 90 mins relative to control
Sequence of Interleukin-1 receptor-associated kinase 4 (Homo sapiens) (Q9NWZ3 whole entry): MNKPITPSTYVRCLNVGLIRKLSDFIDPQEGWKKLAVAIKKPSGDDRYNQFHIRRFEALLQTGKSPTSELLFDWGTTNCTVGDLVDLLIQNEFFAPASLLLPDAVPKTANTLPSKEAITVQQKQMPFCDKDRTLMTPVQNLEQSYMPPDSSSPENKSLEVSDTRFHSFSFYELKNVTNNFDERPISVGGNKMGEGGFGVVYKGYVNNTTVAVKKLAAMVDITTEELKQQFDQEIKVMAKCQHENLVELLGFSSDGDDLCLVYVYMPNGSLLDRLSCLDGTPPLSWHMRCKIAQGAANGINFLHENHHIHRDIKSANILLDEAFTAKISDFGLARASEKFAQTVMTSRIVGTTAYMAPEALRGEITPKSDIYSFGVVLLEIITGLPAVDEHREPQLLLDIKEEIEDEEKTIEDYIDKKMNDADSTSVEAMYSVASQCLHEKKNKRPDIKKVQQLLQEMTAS

[31] = molecular target: Tyrosine-protein kinase Lck (Homo sapiens) (UniProt P06239); test: Inhibition of human recombinant Lck kinase expressed insect cells using Ulight-Poly GAT[EAY(1:1:1)]n substrate assessed as remaining enzyme activity at 1 uM after 30 mins relative to control

IC50 [1]: 1500 nM
Compound: COc1c(C)cc(/C=C2/C(=O)Nc3ccc(Cl)cc32)cc1C

Activity [2]: 8%
Activity [3]: 12%
IC50 [1]: 12000 nM
Compound: O=C1Nc2ccc(Cl)cc2/C1=C\c1ccc(O)cc1

IC50 [1]: 31 nM
Compound: COc1ccc2c(c1)/C(=C\c1cc(Br)c(O)c(Br)c1)C(=O)N2

Activity [2]: 9%
Activity [3]: 8%
IC50 [1]: 163 nM
Compound: COc1cc(/C=C2/C(=O)Nc3ccc(Cl)cc32)ccc1OCCN1CCOCC1

Activity [2]: 3%
Activity [3]: 22%
IC50 [1]: 466 nM
Compound: CN(C)CCOc1ccc(/C=C2/C(=O)Nc3ccc(Cl)cc32)cc1

Activity [2]: 29%
Activity [3]: 62%
Compound: COc1cc(OCCN(C)C)ccc1/C=C1/C(=O)Nc2ccc(Cl)cc21

Activity [2]: 33%
Activity [3]: 22%
Compound: COc1cc(/C=C2/C(=O)Nc3ccc(Cl)cc32)ccc1N1CCOCC1

Compound: O=C1Nc2ccc(Cl)cc2/C1=C\c1ccc(O)c(Br)c1
inhibition [4]: 19%
mortality at 24 h, up to 30 µM [5]: > 80%
Activity [6]: Toxic

Activity [2]: 24%
Activity [3]: 26%
Compound: COc1cc(/C=C2/C(=O)Nc3ccc(Cl)cc32)ccc1OCCN(C)C

Activity [2]: 16%
Activity [3]: 27%
IC50 [1]: 10000 nM
Compound: O=C1Nc2ccc(Cl)cc2/C1=C\c1ccccc1

Compound: O=C1Nc2ccc(Cl)cc2/C1=C/c1cc(Br)c(O)c(Br)c1
Activity [7]: 89%
mortality at 120 h, 30 µM [8]: 40%
Activity [9]: 97%
Activity [10]: 104%
Activity [11]: Non-toxic
Activity [12]: 87%
Activity [13]: 83%
Activity [14]: 91%
Activity [15]: 77%
Activity [16]: 85%
Activity [17]: 92%
Activity [18]: 81%
Activity [19]: 100%
Activity [20]: 87%
Activity [21]: 103%
Activity [22]: 90%
Activity [23]: 83%
Activity [24]: 99%
Activity [25]: 69%
Activity [26]: 101%
Activity [27]: 80%
Activity [28]: 101%
Activity [29]: 95%
Activity [30]: 90%
Activity [31]: 102%

Activity [2]: 15%
Activity [3]: 37%
IC50 [1]: 205 nM
Compound: O=C1Nc2ccc(Cl)cc2/C1=C\c1ccc(OCCN2CCOCC2)cc1

Compound: CN[C@@H]1C[C@H]2O[C@@](C)([C@@H]1OC)n1c3ccccc3c3c4c(c5c6ccccc6n2c5c31)C(=O)NC4
Activity [2]: 2%
Activity [3]: 5%

Activity [2]: 5%
Activity [3]: 13%
Compound: COc1cc(C(=O)N2CCC(N3CCN(C)CC3)CC2)ccc1Nc1ncc2c(n1)N(C)c1ccccc1C(=O)N2C
